In ChEMBL document CHEMBL1137085, “Recognition of privileged structures by G-protein coupled receptors” (J Med Chem, 2004):
pIC50: −log10 of the molar value.

Assays:
Melanocortin receptor 4 [1] = biological target: T1, Melanocortin receptor 4 (Homo sapiens, UniProt P32245); test: Inhibition against human melanocortin-4 (MC4) receptor
Summary of the method: (§1)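 BHK570 cells stably transfected with MC4 cDNA, with clones selected in G418/MTX medium. Membranes were homogenised in 20 mM Hepes pH 7.1, 5 mM MgCl2 and bacitracin. 10 μg membranes were incubated with 80 pM 125-labelled NDP-α-MSH and varying test concentrations in 25 mM HEPES pH 7.0 buffer (CaCl2, MgSO4, EGTA, tween 20, 0.1% HSA) for 2 h at 25 °C. Samples were filtered and washed with ice-cold saline, then counted; IC50 was determined.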

[2] = biological target: T2, Type-1 angiotensin II receptor (Homo sapiens, UniProt P30556); test: Inhibition against human angiotensin II receptor, type 1 (AG2-R)
T2 sequence (P30556 whole entry): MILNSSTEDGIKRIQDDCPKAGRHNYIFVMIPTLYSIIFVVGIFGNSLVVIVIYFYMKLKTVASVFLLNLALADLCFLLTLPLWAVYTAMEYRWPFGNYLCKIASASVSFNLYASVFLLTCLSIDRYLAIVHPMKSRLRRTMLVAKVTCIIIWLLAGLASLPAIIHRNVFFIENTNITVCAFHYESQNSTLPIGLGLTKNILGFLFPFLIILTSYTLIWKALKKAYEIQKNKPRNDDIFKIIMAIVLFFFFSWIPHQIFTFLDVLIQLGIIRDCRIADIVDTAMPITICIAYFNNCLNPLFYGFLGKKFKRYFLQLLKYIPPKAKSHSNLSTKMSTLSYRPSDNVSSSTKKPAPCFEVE
Summary of the method: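 Competition binding assay with saralasin as tracer, run externally by a contract lab following a published method. IC50 values were derived from tracer displacement.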

[3] = biological target: Growth hormone secretagogue receptor type 1 (Sus scrofa, UniProt Q95254); test: Inhibition against pig growth hormone secretagogue (GHS) receptor
[4] = biological target: T3, Growth hormone secretagogue receptor type 1 (Homo sapiens, UniProt Q92847); test: Inhibition against human growth hormone secretagogue (GHS) receptor
Summary of the method: (§2)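 Competition binding assay with ghrelin as tracer, run as previously described. IC50 values were derived from tracer displacement.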

[5] = biological target: 5-hydroxytryptamine receptor 6 (Homo sapiens, UniProt P50406); test: Inhibition against human 5-hydroxytryptamine 6 receptor
Melanocortin receptor 4 [6] = biological target: T1, Melanocortin receptor 4; test: Inhibition against human melanocortin-4 (MC4) receptor; No binding detected; summary of the method: as §1
[7] = biological target: T3, Growth hormone secretagogue receptor type 1; test: Inhibition against human growth hormone secretagogue (GHS) receptor; No binding detected; summary of the method: as §2

T1 sequence (P32245 whole entry): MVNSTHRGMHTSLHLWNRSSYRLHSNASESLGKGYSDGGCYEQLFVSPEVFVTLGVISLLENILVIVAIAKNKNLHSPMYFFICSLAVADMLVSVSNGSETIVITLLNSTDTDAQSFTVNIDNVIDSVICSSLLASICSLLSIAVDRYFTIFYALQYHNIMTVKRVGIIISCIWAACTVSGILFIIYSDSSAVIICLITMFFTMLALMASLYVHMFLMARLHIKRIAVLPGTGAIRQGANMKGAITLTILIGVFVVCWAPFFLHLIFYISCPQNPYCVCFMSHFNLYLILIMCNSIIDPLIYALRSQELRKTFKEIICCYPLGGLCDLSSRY
T3 sequence (Q92847 whole entry): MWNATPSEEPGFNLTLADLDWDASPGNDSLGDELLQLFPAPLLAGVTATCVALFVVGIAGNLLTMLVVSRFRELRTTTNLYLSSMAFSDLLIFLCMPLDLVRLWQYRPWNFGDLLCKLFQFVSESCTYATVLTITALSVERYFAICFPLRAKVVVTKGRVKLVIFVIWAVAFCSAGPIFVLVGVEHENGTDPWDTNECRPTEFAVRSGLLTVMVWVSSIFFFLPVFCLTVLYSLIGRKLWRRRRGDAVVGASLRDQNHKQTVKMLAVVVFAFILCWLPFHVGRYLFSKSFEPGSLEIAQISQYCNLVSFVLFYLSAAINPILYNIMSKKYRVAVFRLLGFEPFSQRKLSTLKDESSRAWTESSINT
5-hydroxytryptamine receptor 6, sequence (P50406 whole entry): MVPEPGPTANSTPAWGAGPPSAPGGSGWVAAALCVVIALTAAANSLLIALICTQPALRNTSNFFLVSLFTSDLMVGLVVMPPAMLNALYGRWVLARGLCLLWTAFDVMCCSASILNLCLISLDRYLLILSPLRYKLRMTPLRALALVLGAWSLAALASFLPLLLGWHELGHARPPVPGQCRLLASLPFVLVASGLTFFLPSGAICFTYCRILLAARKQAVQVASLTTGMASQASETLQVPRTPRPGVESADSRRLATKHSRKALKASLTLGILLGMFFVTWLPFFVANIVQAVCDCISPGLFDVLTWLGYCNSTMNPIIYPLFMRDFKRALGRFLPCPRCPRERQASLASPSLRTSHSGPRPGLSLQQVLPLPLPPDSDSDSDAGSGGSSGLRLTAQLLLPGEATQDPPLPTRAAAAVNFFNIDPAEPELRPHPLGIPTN
Growth hormone secretagogue receptor type 1 (Sus scrofa, UniProt Q95254), sequence (Q95254 whole entry): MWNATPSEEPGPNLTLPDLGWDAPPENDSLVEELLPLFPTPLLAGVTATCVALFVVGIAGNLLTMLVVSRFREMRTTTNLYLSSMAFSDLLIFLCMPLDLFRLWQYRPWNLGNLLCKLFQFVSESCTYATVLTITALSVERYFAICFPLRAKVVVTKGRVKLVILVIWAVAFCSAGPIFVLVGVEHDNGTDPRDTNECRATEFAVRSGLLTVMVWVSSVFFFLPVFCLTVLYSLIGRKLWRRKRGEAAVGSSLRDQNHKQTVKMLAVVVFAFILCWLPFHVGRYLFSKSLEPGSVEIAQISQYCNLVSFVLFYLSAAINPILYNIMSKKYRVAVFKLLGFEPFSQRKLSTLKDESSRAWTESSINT

Cc1ccc2[nH]c(-c3ccc(Br)cc3)c(CCCCCNC3CCCCC3)c2c1 showed a pIC50 (Melanocortin receptor 4 [1]) of 6.21.
Compound CC(C)(N)CC(=O)N[C@@H]1CCc2ccccc2N(Cc2ccc(-c3ccccc3-c3nnn[nH]3)cc2)C1=O has a pIC50 [2] of 5.44, a pIC50 [3] of 7.20 and a pIC50 [4] of 5.55.
For CS(=O)(=O)N1CC2(CCN(C(=O)[C@@H](Cc3ccc(Cl)cc3)NC(=O)C3Cc4ccccc4CN3)CC2)c2ccccc21 (some centres undefined), the pIC50 (Melanocortin receptor 4 [1]) was 7.00 and the pIC50 [4] was 6.72.
CN(C)CCCc1c(-c2cccc(Br)c2)[nH]c2ccccc12 was tested, and the pIC50 [5] was 9.15.
For CC(C)(N)C(=O)N[C@H](COCc1ccccc1)C(=O)N1CCC2(CC1)CN(S(C)(=O)=O)c1ccccc12 [IBUTAMOREN], the IC50 (Melanocortin receptor 4 [6]) was “Not Active”.
With CCCCc1nc(Cl)c(CO)n1Cc1ccc(-c2ccccc2-c2nnn[nH]2)cc1 [LOSARTAN] the IC50 [7] was “Not Active”.
